Reference: PMC9339567 (Journal of Food and Drug Analysis, 2016)
Entries after “also recorded” stand apart in the source; their conditions may differ. Where no end group is shown, it is not given here.

Assays:
[1] = ref 32 (Sampath Kumar et al); cited from earlier work
[2] = DPPH radical scavenging assay; conditions: 15 μg/mL; absorbance 517 nm, 30 minutes in dark, room temperature; triplicate
In short: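 Test compound at 0.007–1 mg/mL, or GSH positive control over the same range, was mixed with an equal volume of 99.5% ethanol containing 0.02% DPPH. The mixture was held 30 minutes in the dark at room temperature and A517 read, with distilled water replacing sample as control. Scavenging % = (Acontrol − Asample)/Acontrol × 100; triplicate.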

[3] = ABTS radical scavenging activity assay; conditions: 6 minutes incubation, absorbance 734 nm; triplicate
[4] = cited from earlier work
HFLF-PI 5 cells = assay: Cytotoxicity assay; assay type: cell-based, human; conditions: 0–1 mg/mL, MTT 570 nm
In short: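 HFLF-PI 5 human lung cells were grown in RPMI with penicillin/streptomycin and 10% FBS at 37°C, 5% CO2. Cells were seeded at 1 × 10^5 cells/mL and, at 75% confluence, exposed to test compound at 0–1 mg/mL for 24, 48 or 72 hours, with PBS as control. After PBS washes, MTT (5 mg/mL stock) was added overnight at 37°C and formazan dissolved in DMSO. A570 was read and cytotoxicity % calculated relative to control.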

[5] = ref 28 (Tanzadehpanah et al); cited from earlier work

**Q.** With ACFL as the substance, how does the “Inhibition of the oxidation process relative to α-tocopherol” value [1] read?
**A.** Its value is “greater levels of inhibition of the oxidation process”.

**Q.** Which DPPH-radical scavenging [2] does the source give for glutathione [GSH] here?
**A.** The DPPH-radical scavenging was 67%.

**Q.** And the “IC50 ABTS radical scavenging” value [3]?
**A.** The value was less than 15 mg/L.

**Q.** With HGPLGPL as the substance, how does the “Activity against ROS and linoleic acid peroxidation” value [4] read?
**A.** Its value is “strong activity”.

**Q.** Which results are given for WESLSRLLG [WG-9]?
**A.** Effect on cell viability (HFLF-PI 5 cells; 24 hours, triplicate): no significantly effect on cell viability; also recorded: no significant cytotoxic effect; Effect on cell viability (HFLF-PI 5 cells; 48 hours, p < 0.05): significantly reduced; Effect on cell viability (HFLF-PI 5 cells; 72 hours, p < 0.05): significantly reduced

**Q.** With LTEQESGVPVMK as the substance, how does the “IC50 DPPH radical scavenging” value [5] read?
**A.** The value was 28.6 ± 1.08 mg/L.
